This is an account of results in ChEMBL document CHEMBL5576109, “Hydantoin derivative dimers as broad-spectrum antimicrobial agents against ESKAPE pathogens with enhanced killing rate and stability” (RSC Med Chem, 2024).

Format in all cases: functional
Assay [1] relates to Staphylococcus aureus. As to the kind of experiment: Antibacterial activity against Staphylococcus aureus ATCC 29213 assessed as reduction bacterial growth after 16 hrs by TECAN SPARK microplate reader analysis. The method, boiled down:
(§1)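 Single colony grown overnight in 4 mL TSB at 37 °C, diluted 100-fold and grown to mid-log phase. Compounds 2-fold serially diluted in TSB and mixed 1:1 with bacteria in TSB (1 × 10^6 CFU/mL). Incubated 16 h at 37 °C, then A600 read. MIC taken as the lowest concentration giving complete growth inhibition.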

Assay [2] relates to Escherichia coli. As to the kind of experiment: Antibacterial activity against Escherichia coli ATCC 25922 assessed as reduction bacterial growth after 16 hrs by TECAN SPARK microplate reader analysis. The method, boiled down: as §1
The test system of assay [3] is Enterococcus faecalis. As to the kind of experiment: Antibacterial activity against Enterococcus faecalis ATCC 29212 assessed as reduction bacterial growth after 16 hrs by TECAN SPARK microplate reader analysis. The method, boiled down:
as §1

Assay [4] deals with Staphylococcus aureus. As to the kind of experiment: Antibacterial activity against methicillin-resistant Staphylococcus aureus ATCC 43300 assessed as reduction bacterial growth after 16 hrs by TECAN SPARK microplate reader analysis. The procedure, abridged: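 Broth microdilution in TSB: single colony grown overnight at 37 °C, diluted 100-fold and grown to mid-log phase. 2-fold serial compound dilutions mixed 1:1 with bacteria at 1 × 10^6 CFU/mL, incubated 16 h at 37 °C, absorbance read at 600 nm. MIC taken as lowest concentration giving complete growth inhibition.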

Assay [5] has as its system Pseudomonas aeruginosa. As to the kind of experiment: Antibacterial activity against Pseudomonas aeruginosa CMCC 10104 assessed as reduction bacterial growth after 16 hrs by TECAN SPARK microplate reader analysis. The procedure, abridged: as §1
For assay [6], the system named is Acinetobacter baumannii. As to the kind of experiment: Antibacterial activity against Acinetobacter baumannii ATCC 19606 assessed as reduction bacterial growth after 16 hrs by TECAN SPARK microplate reader analysis. The procedure, abridged:
as §1

Assay [7] has as its system Klebsiella pneumoniae. As to the kind of experiment: Antibacterial activity against Klebsiella pneumoniae ATCC 10031 assessed as reduction bacterial growth after 16 hrs by TECAN SPARK microplate reader analysis. The method, boiled down:
as §1

Assay [8] deals with Bacillus subtilis. As to the kind of experiment: Antibacterial activity against Bacillus subtilis ATCC 6633 assessed as reduction bacterial growth after 16 hrs by TECAN SPARK microplate reader analysis. The procedure, abridged: as §1

In brackets after ≈: the same amount, converted by molar mass.

Take `CCCCCCCCCCCCN1C(=O)[C@H](CCCCN)N(Cc2ccc(-c3ccc(CN4C(=O)N(CCCCCCCCCCCC)C(=O)[C@@H]4CCCCN)cc3)cc2)C1=O`: the minimal inhibitory concentration (MIC) in assay [1] and in assay [2] was 250 mg/L (≈ 292 µM) in each case.

Take `CCCCCCN1C(=O)[C@H](CCCCN)N(Cc2ccc(-c3ccc(-c4ccc(CN5C(=O)N(CCCCCC)C(=O)[C@@H]5CCCCN)cc4)cc3)cc2)C1=O`: the minimum inhibitory concentration (MIC) (as a rule, the smallest concentration in the dilution series that meets the test's criterion for growth inhibition) turned out to be 15.6 mg/L (≈ 20.4 µM) in assay [3]; 250 mg/L (≈ 327 µM) in assay [4]; 250 mg/L (≈ 327 µM) in assay [5]; 125 mg/L (≈ 163 µM) in assay [6]; 62.5 mg/L (≈ 81.7 µM) in assay [7]; 7.81 mg/L (≈ 10.2 µM) in assay [1]. The minimal inhibitory concentration (MIC) in assay [8] was 3.91 mg/L (≈ 5.11 µM); in assay [2], 62.5 mg/L (≈ 81.7 µM).

As for `CCCCN1C(=O)[C@H](CCCCN)N(Cc2ccc(-c3ccc(CN4C(=O)N(CCCC)C(=O)[C@@H]4CCCCN)cc3)cc2)C1=O`, the MIC in assay [3] was 250 mg/L (≈ 395 µM); in assay [4], 125 mg/L (≈ 198 µM); in assay [5], 125 mg/L (≈ 198 µM); in assay [6], 62.5 mg/L (≈ 98.8 µM); in assay [7] it was 15.6 mg/L (≈ 24.7 µM); in assay [1], 62.5 mg/L (≈ 98.8 µM). The MIC came out at 15.6 mg/L (≈ 24.7 µM) in assay [8] and 125 mg/L (≈ 198 µM) in assay [2].

On to `CC1(C)S[C@@H]2[C@H](NC(=O)Cc3ccccc3)C(=O)N2[C@H]1C(=O)O` [PENICILLIN G], for which the MIC in assay [1] was 0.98 mg/L (≈ 2.93 µM); in assay [2], 250 mg/L (≈ 748 µM).

Consider `CCCCCCN1C(=O)[C@H](CCCCN)N(Cc2cccc(CN3C(=O)N(CCCCCC)C(=O)[C@@H]3CCCCN)c2)C1=O`, for which the MIC in assay [3] was 62.5 mg/L (≈ 102 µM); in assay [4] it was 250 mg/L (≈ 408 µM); in assay [5], 31.2 mg/L (≈ 51 µM); in assay [6], 125 mg/L (≈ 204 µM); in assay [7], 62.5 mg/L (≈ 102 µM); in assay [1] it was 31.2 mg/L (≈ 51 µM). The MIC is 7.81 mg/L (≈ 12.7 µM) in assay [8] and 250 mg/L (≈ 408 µM) in assay [2].

With `CC1(C)S[C@@H]2[C@H](NC(=O)[C@H](N)c3ccccc3)C(=O)N2[C@H]1C(=O)O` [AMPICILLIN], the MIC in assay [1] turned out to be 0.98 mg/L (≈ 2.8 µM); in assay [2], 250 mg/L (≈ 715 µM).

As for `CCCCCCN1C(=O)[C@H](CCCCN)N(Cc2ccc(CN3C(=O)N(CCCCCC)C(=O)[C@@H]3CCCCN)c3ccccc23)C1=O`, the MIC in assay [3] turned out to be 62.5 mg/L (≈ 94.3 µM); in assay [4], 125 mg/L (≈ 189 µM); in assay [5] it was 62.5 mg/L (≈ 94.3 µM); in assay [6], 125 mg/L (≈ 189 µM); in assay [7], 31.2 mg/L (≈ 47.1 µM); in assay [1] it was 15.6 mg/L (≈ 23.6 µM). Further, the minimum inhibitory concentration (MIC) in assay [8] is 15.6 mg/L (≈ 23.6 µM); in assay [2], 125 mg/L (≈ 189 µM).

In the case of `CN[C@H](CC(C)C)C(=O)N[C@H]1C(=O)N[C@@H](CC(N)=O)C(=O)N[C@H]2C(=O)N[C@H]3C(=O)N[C@H](C(=O)N[C@H](C(=O)O)c4cc(O)cc(O)c4-c4cc3ccc4O)[C@H](O)c3ccc(c(Cl)c3)Oc3cc2cc(c3O[C@@H]2O[C@H](CO)[C@@H](O)[C@H](O)[C@H]2O[C@H]2C[C@](C)(N)[C@H](O)[C@H](C)O2)Oc2ccc(cc2Cl)[C@H]1O` [VANCOMYCIN], the values for the minimal inhibitory concentration (MIC) in assay [1] and in assay [2] were 1.95 mg/L (≈ 1.35 µM) and 125 mg/L (≈ 86.3 µM), respectively.

On to COLISTIN, for which the MIC stood at 250 mg/L in assay [1] and 3.91 mg/L in assay [2].

Turning to `CN(C)[C@@H]1C(O)=C(C(N)=O)C(=O)[C@@]2(O)C(O)=C3C(=O)c4c(O)cccc4[C@@](C)(O)[C@H]3C[C@@H]12` [TETRACYCLINE], the MIC stood at 0.98 mg/L (≈ 2.21 µM) in assay [1] and 7.81 mg/L (≈ 17.6 µM) in assay [2].

Regarding `O=C(O)c1cn(C2CC2)c2cc(N3CCNCC3)c(F)cc2c1=O` [CIPROFLOXACIN], the minimum inhibitory concentration (MIC) in assay [1] was found to be 0.39 mg/L (≈ 1.18 µM).

Consider `CO[C@H]1/C=C/O[C@@]2(C)Oc3c(C)c(O)c4c(O)c(c(/C=N/N5CCN(C)CC5)c(O)c4c3C2=O)NC(=O)/C(C)=C\C=C\[C@H](C)[C@H](O)[C@@H](C)[C@@H](O)[C@@H](C)[C@H](OC(C)=O)[C@@H]1C` [RIFAMPIN], for which the MIC worked out at 0.12 mg/L (≈ 0.146 µM) in assay [1] and 7.81 mg/L (≈ 9.49 µM) in assay [2].

Take `COc1cccc(OC)c1C(=O)N[C@@H]1C(=O)N2[C@@H]1SC(C)(C)[C@@H]2C(=O)O` [METHICILLIN]: the minimal inhibitory concentration (MIC) in assay [4] came to 250 mg/L (≈ 657 µM).
